# NTR1 agonist = agonists of human neurotensin receptor NTR1. hit rate 0.17% among 330,000. P30989. NTR1-U2OS beta-arrestin-GFP spot imaging, agonist mode. activation, % at 20 µM;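 active = activation at or above 40% of the spot to cytoplasm intensity ratio, with at least 20 cells analyzed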;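 note: 0% = DMSO without peptide and 100% = 100 nM NTR1 peptide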
# Vif imaging = HIV Vif inhibition | hit rate 0.35% among 340,000 | HEK293T cells, Vif self-association by quenched fluorescence, imaging, 24 h | inhibition, % at 7.49 µM; in the data active = inhibition above about 50%, passing the limit was not always enough
# CaV13 ICDI inh = Primary screen for inhibitors of IQ motif and Ca2+-dependent inactivation inhibitor domain binding in CACNA1D, Förster resonance energy transfer in living cells, …; HEK cells, CFP/YFP FRET ICDI-IQ, plate reader, 10 min; percent FRET-ratio fall versus neutral wells; inhibition, % at 12.3 µM; hit rate 0.098% among 340,000; AID 743397;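 active = mean replicate inhibition of at least 30% and at least 1% of replicates passing that level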;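 note: 0% = median of the neutral control wells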
# V-ATPase pHluor = alters yeast V-ATPase proton transport. S. cerevisiae, pHLuorin cytosolic pH fluorescence. response, % at 10 µM. hit rate 0.37% among 350,000. AID 504577; in the data active = response mostly above about 7.3%, no sharp cut-off; inactive = mostly below about 5.4%; note: actives read high
# SR-BI DiI inh = inhibitors of mouse SR-BI mediated HDL lipid uptake; ldlA[mSR-BI] CHO cells, DiI-HDL uptake fluorescence, 3 h; inhibition, % at 12.5 µM; hit rate 0.96% among 320,000; AID 488896;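 active = mean replicate inhibition of at least 70% and a set share of replicates each scoring 70 or more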;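 note: 0% = median of neutral control wells and 100% = median of positive control wells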
# SR-BI DiI-HDL act = SR-BI HDL lipid transfer activation; AID 504775; activation, % at 12.5 µM; CHO ldlA[mSR-BI] cells, DiI-HDL uptake fluorescence, 3 h; 100 = double the neutral-control signal; hit rate 0.096% among 320,000;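 active = mean replicate activation of at least 60% and every replicate at or above 60%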;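 note: 0% = median plate neutral-control signal and 100% = twice that signal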
#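 Test system: SR-BI-overexpressing, LDLR-lacking CHO cells; Also added: labelled HDL, 10 µg/mL; Measured by: bottom-read cell fluorescence after medium removal, ex 550/em 595 nm; Timing: 3 h uptake period with compound, 37 °C; Buffer or medium: F12, 0.5% BSA, 25 mM HEPES; Doses: single compound concentration, delivered by pin transfer.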
# NTR1 ag conf = confirmation of agonists of human NTR1; shares compounds with NTR1 agonist; NTR1-U2OS beta-arrestin-GFP translocation imaging; activation, % at 20 µM; hit rate 38% among 480; AID 504550;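 active = mean activation at 20 µM of at least 40%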;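 note: 0% = DMSO without peptide and 100% = 100 nM NTR1 peptide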
# An asterisk follows results filed as active; . = no result given. Only some compounds are listed: those with a hit (about 1.7% of all), similar ones and a draw of the others.
SMILES,NTR1 agonist,Vif imaging,CaV13 ICDI inh,V-ATPase pHluor,SR-BI DiI inh,SR-BI DiI-HDL act,NTR1 ag conf
CCc1cccc(CC)c1-n1c(SCC(=O)N2CCc3ccccc3C2)nnc1-c1cccnc1,45*,-11,-3,2,40,-40,64*
Cc1ccc(N2CCN(S(=O)(=O)N3CCCCCC3)CC2)cc1Cl,3,-19,-7,2,10,-10,.
COc1ccccc1NC(=O)c1ccccc1C(=O)O,1,-2,3,1,-19,19,.
CCCNC(=O)C1(C)CCCN(Cc2cc(-c3ccccc3)n(C)n2)C1 (stereo not given),.,-5,-7,.,.,.,.
C[C@@H](NC(=O)c1[nH]cnc1C(=O)Nc1ccc(Cl)cc1)c1ccccc1,44*,.,-6,-1,14,-14,54*
O=C(Nc1ncc(Cc2ccc(Cl)cc2Cl)s1)c1ccc([N+](=O)[O-])cc1,48*,-1,-1,-4,3,-3,7
O=C(NCCc1ccccc1Cl)[C@@H]1CCCN1C(=O)[C@@H](NC(=O)N1CCOCC1)C1CCCCC1,.,.,-9,.,.,.,.
Fc1ccc(-n2nnnc2-c2cnc(-c3cccs3)nc2C(F)(F)F)cc1,49*,-7,-7,1,-1,1,67*
OC(CNCC(c1ccc(Cl)cc1Cl)c1c[nH]c2ccccc12)c1ccccc1 (stereo not given),59*,-3,1,5,-8,8,44*
COc1ccc(C(=O)N/C(=C\c2cn(S(=O)(=O)N(C)C)c3ccccc23)C(=O)NC(C)C)cc1,1,-3,14,3,2,-2,.
CC(=O)Nc1ccc(NC(=O)CSc2nnc(-c3cccnc3)o2)cc1,2,9,-3,-4,-5,5,.
C/C(=N/Nc1cc(-c2ccccc2)nc(-c2ccccc2)n1)c1ccc(O)cc1,54*,-13,-4,4,.,.,46*
COCc1cc(N2CCNC[C@H]2C)ccc1N1C[C@@H](C)O[C@@H](C)C1,.,.,-9,.,.,.,.
Cc1ccc(C(C(=O)NC(C)(C)C)N(Cc2cccs2)C(=O)c2csnn2)cc1 (stereo not given),2,-9,-8,3,-19,19,.
O=C1c2cccc3cccc(c23)C(=O)N1CC1CCN(CC(O)COc2ccc3ccccc3c2)CC1 (stereo not given),41*,-2,-7,-4,67,-67,59*
COc1ccc(CC(O)CO)cc1OCc1ccccc1 (stereo not given),.,-1,-2,3,.,.,.
COc1ccccc1C(=O)N1CCCC(C)(C(=O)NS(=O)(=O)C2CC2)C1 (stereo not given),.,-1,-6,.,.,.,.
O=S(=O)(c1ccc(N2CC=C(c3ccccc3)CC2)nc1)N1CCCC1,50*,-14,-6,2,-2,2,1
Cc1ccc(C(C2=C(O)CC(C)(C)CC2=O)C2C(=O)CC(C)(C)CC2=O)s1 (stereo not given),5,-5,-3,2,8,-8,.
O=C(NC12CC3CC(CC(C3)C1)C2)c1ccc(N2CCNCC2)c([N+](=O)[O-])c1,3,-7,-5,-4,27,-27,.
COC(=O)C1=C(C)NC(=O)NC1c1ccc(OC)c(OC)c1 (stereo not given),.,3,-4,-2,.,.,.
OCCNc1nc(Nc2ccccc2Oc2ccccc2)nc(N2CCCC2)n1,46*,4,-7,9,-8,8,32
CCCCCn1c(N2CCC(Cc3ccccc3)CC2)nc2c1c(=O)[nH]c(=O)n2C,41*,-7,.,3,-11,11,50*
CC1(C)CC(=O)C(C(C2=C(O)CC(C)(C)CC2=O)c2ccc(Br)s2)C(=O)C1 (stereo not given),59*,2,-2,5,-15,15,45*

# Source: PubChem BioAssay
